From PubChem
Arbovirus inh = arbovirus infection inhibition; AID 1251; inhibition, % at 10 µM; arbovirus infection cell-based antiviral screen; 200,000 tested, 0.37% active; in the data active = inhibition above about 30%
PKD1 inh = inhibitors of human PKD1 kinase. Q15139. PKD1 kinase fluorescence polarization assay. 200,000 tested, 0.056% active. inhibition, % (concentration not given with the values)
Rad51 HR inh = blocks human Rad51 in homologous recombination. Q06609. hRad51 DNA strand exchange, fluorescence dequenching. inhibition, % at 10 µM. 200,000 tested, 0.085% active;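 active = inhibition above 40% at the single screening dose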
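Read-out basis: percent inhibition relative to plate controls and blanks / Assay system: human Rad51 nucleoprotein filaments preassembled on unlabelled ssDNA / Timing: filaments 15 min 37 °C, then compound 30 min / Control set: per-plate controls and blanks / Technique: fluorescence dequenching at 485/520 nm / Compound: 10 µM final, single point / Also added: Fluorescein- and BHQ1-tagged 47-mer duplex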
Wee1 stabilizer = human Wee1 degradation inhibition, primary screen | P30291 | HeLa Luc-Wee1K328M stability, luciferase luminescence; 100% = proteasome inhibitor MG132 effect | reporter increase, % at 5 µM | 220,000 tested, 1.2% active;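 active = activation above the mean of all tested compounds plus 3 SD, set per screening run, cut at about 8.8% in these data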;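 note: cells exposed to compound for 20 h before luminescence read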
Target sequence (P30291 whole entry K328M): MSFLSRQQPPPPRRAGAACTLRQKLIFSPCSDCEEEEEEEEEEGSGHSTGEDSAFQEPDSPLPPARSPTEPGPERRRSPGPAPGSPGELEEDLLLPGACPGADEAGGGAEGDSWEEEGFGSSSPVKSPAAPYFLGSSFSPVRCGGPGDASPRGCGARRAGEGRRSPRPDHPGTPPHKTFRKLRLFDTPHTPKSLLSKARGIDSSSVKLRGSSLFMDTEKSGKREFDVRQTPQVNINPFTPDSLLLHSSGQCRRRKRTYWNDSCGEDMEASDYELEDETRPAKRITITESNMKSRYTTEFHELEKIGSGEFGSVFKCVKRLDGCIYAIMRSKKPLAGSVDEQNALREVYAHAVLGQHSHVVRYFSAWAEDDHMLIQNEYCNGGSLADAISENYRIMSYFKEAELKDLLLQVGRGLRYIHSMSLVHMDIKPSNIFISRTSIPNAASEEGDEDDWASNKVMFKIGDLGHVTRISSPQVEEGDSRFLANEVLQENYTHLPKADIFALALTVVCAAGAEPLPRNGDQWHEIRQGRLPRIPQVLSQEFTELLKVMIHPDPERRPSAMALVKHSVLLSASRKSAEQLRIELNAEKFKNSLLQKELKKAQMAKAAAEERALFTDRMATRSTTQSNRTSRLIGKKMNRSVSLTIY
Lmaj promast = Leishmania major promastigote growth inhibition; Leishmania major promastigotes, resazurin fluorescence viability; inhibition, % at 10 µM; 200,000 tested, 9% active;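 note: promastigotes grown with compound for 44 hours at 28 °C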
CHOP inhibitor = CHOP inhibition in unfolded protein response. inhibition, % at 10 µM. 220,000 tested, 3.8% active. AID 2732. CHO-K1 CHOP-promoter luciferase, tunicamycin-induced, 15-18 h;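 active = compounds that reduced the stress-induced luciferase reporter signal by more than about 70% of percent inhibition, limit read from the data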
A number is an active result; i = inactive; nt = not tested or not shown. Shown are actives, neighbours in structure and some others; about 12% of the full set was active somewhere. Cut-off read from the data, not from the text of the source, unless noted: active = inhibition above about 50%; inactive = the rest.

SMILES	Arbovirus inh	PKD1 inh	Rad51 HR inh	Wee1 stabilizer	Lmaj promast	CHOP inhibitor
COC(=O)c1c(C(=O)OC)c2cccc3cc(-c4ccccc4)c4ccc1c4n32	i	i	i	i	i	83
Cc1ccc2[nH]c(=O)c(CN(CCCN(C)C)C(=S)NCCc3ccccc3)cc2c1	i	i	i	i	75.7	i
N#C/C(=C\c1ccc(OCC(N)=O)cc1)S(=O)(=O)c1ccccc1	i	i	i	i	i	i
O=C1C2CCCN2C(c2ccco2)N1c1ccc(F)cc1 (stereo unspecified)	i	i	i	10	i	i
Cc1c(Br)c([N+](=O)[O-])nn1CCCC(=O)N1CCN(c2ccccc2)CC1	i	i	i	i	70	i
COc1ccccc1OCCCCNCCO	i	i	i	i	i	i
COc1cccc(CN2CCSCC2)c1	i	i	i	i	i	i
C=CCNC(=S)N/N=C/c1ccc(C(C)(C)C)cc1	i	i	i	i	i	95
O=C(Nc1cccc(C(F)(F)F)c1)NC1CCCCC1	i	i	i	i	i	86.6
O=C(Nc1cccnc1)c1cn(-c2ccccc2)nc1-c1cccs1	i	i	i	i	i	i
O=C(NC(=O)c1ccccc1)OCCN1C(=O)c2ccccc2C1=O	i	i	i	i	i	i
CCOC(=O)c1c(NC(=O)CCl)sc(CN(C)C)c1-c1ccccc1	i	i	i	i	91	i
Cc1ccc2nc(/C=C/c3cccc(F)c3)ccc2c1	i	i	i	i	i	96
Cc1cc(/C=N/Nc2nc(N3CCOCC3)nc(N3CCOCC3)n2)c(C)n1-c1ccccc1	i	i	i	i	i	i
O=C1c2nc3cc(-c4ccco4)[nH]n3c(=O)c2CN1C1CCCCC1	nt	nt	i	i	nt	i
COc1ccc(C(=O)NC(=S)Nc2ccccc2F)cc1	i	i	i	i	64.3	i
O=C(NN1CCCCC1)c1cccc2ccccc12	i	i	i	i	i	i
Cc1cccc(C(=O)CC(=O)c2cc(Cl)ccc2O)c1	i	i	i	i	99.3	107.7
O=c1[nH]c(CSc2nc3ccccc3o2)nc2c1cnn2-c1ccccc1	i	i	i	i	i	73.8
CN1CCN(CCOc2ccc(Cl)c(Cl)c2)CC1	i	i	i	i	98.3	i
O=C1ON=C(c2ccc(Cl)cc2)/C1=C/c1ccc(O)cc1	i	i	i	i	65	i
O=c1[nH]c(N2CCCCC2)nc2ncn(Cc3ccccc3)c12	nt	nt	nt	i	nt	i
CCOC(=O)C1(Cc2ccccc2C(F)(F)F)CCN(CC2CC2)CC1	i	i	i	i	57	i
CC(=S)/C=C1\Sc2ccccc2N1C	i	i	i	i	99	i
CCCc1ccc(C(=O)NNc2ccccc2F)cc1	nt	nt	i	9.3	nt	i
SMILES	Arbovirus inh	PKD1 inh	Rad51 HR inh	Wee1 stabilizer	Lmaj promast	CHOP inhibitor
CCOC(=O)c1c(C)[nH]c(N=Nc2ccc(C)cc2C)c1C	i	i	i	i	i	i
Cc1sc2nc(CSc3ccccc3)nc(N3CCN(C)CC3)c2c1C	i	i	i	i	98	i
CCOc1cc(/C=N\Nc2ccc([N+](=O)[O-])cc2)ccc1OCC(=O)Nc1ccc(C)c(C)c1	i	i	i	i	i	i
COc1ccc(/C=N/c2oc(-c3ccccc3)cc2C#N)cc1OC	i	i	i	i	i	i
COc1ccccc1N1CCN(C(=O)c2cc3n(n2)C(C(F)(F)F)CC(c2ccco2)N3)CC1 (stereo unspecified)	i	i	i	i	i	i
CC(=O)Nc1sc2c(c1-c1nc3ccccc3s1)CCN(C(C)C)C2	i	i	nt	i	100.2	i
C/C(=N/N1CCN(Cc2cccc3ccccc23)CC1)c1ccco1	nt	nt	i	i	nt	i
CCc1ccc2c(c1)C(C)=CC(C)(C)N2	i	i	i	i	66.2	i
CN(C)CCCNC(=O)/C(=C\C=C\c1ccccc1)NC(=O)c1ccc([N+](=O)[O-])cc1	nt	nt	nt	i	nt	i
CN1CCN(CC(=O)N/N=C/c2ccc(F)c(F)c2)CC1	i	i	i	i	i	i
COc1ccc(/C(O)=C2/C(=O)C(=O)N(c3ncccn3)C2c2ccc(C(C)(C)C)cc2)cc1 (stereo unspecified)	i	i	i	i	i	i
Fc1ccc(N2CCN(Cc3cnc(N4CCOCC4)s3)CC2)cc1	i	i	i	i	64	i
Cn1cccc1Cc1nnc(SCC(=O)Nc2cccc(Cl)c2)n1-c1ccc(F)cc1	i	i	i	i	62	75
Fc1ccccc1Nc1nc2c(s1)CCc1ccccc1-2	i	i	nt	i	i	71
COc1ccc(COc2cc(-c3cccc(OC)c3)nc3ccc(NC(=O)c4ccc(OC)cc4)cc23)cc1	i	i	i	i	97	i
Cc1ccc(NC(=O)Cc2ccc3c(c2)OCCO3)cc1S(=O)(=O)N1CCCCC1	nt	nt	i	i	nt	i
CCOc1ccc(-c2cn(-c3cccc(SC)c3)c(=O)[nH]2)cc1	i	i	i	i	i	i
Fc1cccc(F)c1/C=C/c1ccc2ccccc2n1	i	i	i	i	i	i
c1ccc(-c2c[n+]3c(n2-c2ccccc2)SCC3)cc1	nt	nt	i	i	nt	i
CC(C)(C)NC(=O)CSc1nnc(C2CC2)n1-c1ccccc1	i	i	i	i	i	i
COc1cc(C2C(C#N)=C(N)N(c3ccc(F)cc3)C3=C2S(=O)(=O)CC3)ccc1O (stereo unspecified)	i	i	i	9.6	i	i
O=CNC(n1cnc2c(N3CCOCC3)ncnc21)C(Cl)(Cl)Cl (stereo unspecified)	nt	nt	i	i	nt	i
O=C(c1ccccc1)c1cnc(-c2ccc(Cl)cc2)s1	i	i	i	i	i	i
COc1ccc(NS(=O)(=O)c2cc(NC(=O)c3ccc(C)o3)ccc2N2CCCCC2)cc1	i	i	i	i	99	i
COc1ccc(C[C@H]2CN3C(=NC[C@@H]3Cc3ccccc3)N2C[C@H](C)NC(=O)CCC2CCCCC2)cc1	nt	nt	i	nt	nt	i
C/C(=N/NC(=O)c1ccc(Br)o1)c1cccc(NC(=O)c2ccc(C)o2)c1	i	i	i	i	91.7	i
CN(c1ccccc1)S(=O)(=O)c1ccc(NC(=O)c2ccc(-c3ccccc3)cc2)cc1	i	i	i	i	97.0	i
CC(C)(C)OC(=O)N1CCC(CNC(=O)c2ccc(F)cc2)CC1	nt	nt	i	i	nt	i
O=[N+]([O-])c1cc(C(F)(F)F)ccc1N1CCCNCC1	i	i	nt	i	78.7	i
